Calls of active or inactive are those of the source. The rule behind the calls is not given here.
Experiments:
Mus musculus [1] = organism: Mus musculus; experiment: Binding affinity to beta-amyloid plaque in APP/PS1 transgenic mouse brain assessed as signal-to-noise ratio after 30 mins by DAPI staining; format: tissue-based
Outline: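 Eleven-month-old APP/PS1 mice (Tg2576 × PS1 M146L 6.1) perfusion-fixed with 4% paraformaldehyde; cryosections 10 μm, three per concentration. Stained 30 min with 50 μM compound in 9:1 PBS/EtOH, then washed in 75% EtOH, 95% EtOH and xylene. Imaged through a DAPI filter; S/N taken from five plaque versus five background regions across three plaques per section.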

[2] = system: Radical scavenging activity; experiment: Antioxidant activity assessed as DPPH radical scavenging activity by spectrophotometric analysis; format: functional
Outline: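 DPPH (100 μM) in MeOH mixed with test compound from 0 nM to 5 mM; compounds came from ~15 mM DMSO stocks diluted in MeOH. Loss of absorbance at 517 nm read on a plate reader. Each concentration run in triplicate; IC50 taken from a sigmoidal dose-response fit.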

[3] = Binding affinity to aggregated amyloid beta (1 to 40) by fluorescence titration analysis
[4] = molecular target: Amyloid-beta precursor protein (Homo sapiens) (UniProt P05067); experiment: Binding affinity to beta-amyloid plaque in brain of patient with Alzheimer's disease after 30 mins by fluorescence microscopy; format: tissue-based
Outline: (§1)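 Frozen sections (10 μm) of human AD brain and age-matched control brain. Stained 30 min with 50 μM compound in 9:1 PBS/EtOH, washed in 75% EtOH, 95% EtOH and xylene, then fluorescence-imaged through a DAPI filter.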

[5] = molecular target: Amyloid-beta precursor protein (Homo sapiens) (UniProt P05067); experiment: Binding affinity to beta-amyloid plaque in normal human brain after 30 mins by fluorescence microscopy; format: tissue-based; outline: as §1
Mus musculus [6] = experiment: In vivo binding affinity to beta-amyloid plaque in PDAPP transgenic mouse hippocampus CA1 region at 50 mg/kg, ip after 48 hrs; format: functional, organism-based; design: dose 50 mg/kg
Outline: (§2)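 Ten-month-old PDAPP mice given a single 50 mg/kg ip dose, vehicle 10% DMSO/PBS, with vehicle-only animals as control. Perfused with 4% PFA at 48 h; brain sections postfixed in 4% PFA for 5 min and mounted. CA1 and dentate gyrus plaques imaged by fluorescence microscopy at 10× and 40×.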

Mus musculus [7] = experiment: In vivo binding affinity to beta-amyloid plaque in PDAPP transgenic mouse hippocampus dentate gyrus region at 50 mg/kg, ip after 48 hrs; format: functional, organism-based; design: dose 50 mg/kg; outline: as §2
Mus musculus [8] = experiment: In vivo binding affinity to beta-amyloid plaque in mouse hippocampus dentate gyrus region at 50 mg/kg, ip after 48 hrs; format: functional, organism-based; design: dose 50 mg/kg

Sequence of Amyloid-beta precursor protein (Homo sapiens) (P05067 whole entry): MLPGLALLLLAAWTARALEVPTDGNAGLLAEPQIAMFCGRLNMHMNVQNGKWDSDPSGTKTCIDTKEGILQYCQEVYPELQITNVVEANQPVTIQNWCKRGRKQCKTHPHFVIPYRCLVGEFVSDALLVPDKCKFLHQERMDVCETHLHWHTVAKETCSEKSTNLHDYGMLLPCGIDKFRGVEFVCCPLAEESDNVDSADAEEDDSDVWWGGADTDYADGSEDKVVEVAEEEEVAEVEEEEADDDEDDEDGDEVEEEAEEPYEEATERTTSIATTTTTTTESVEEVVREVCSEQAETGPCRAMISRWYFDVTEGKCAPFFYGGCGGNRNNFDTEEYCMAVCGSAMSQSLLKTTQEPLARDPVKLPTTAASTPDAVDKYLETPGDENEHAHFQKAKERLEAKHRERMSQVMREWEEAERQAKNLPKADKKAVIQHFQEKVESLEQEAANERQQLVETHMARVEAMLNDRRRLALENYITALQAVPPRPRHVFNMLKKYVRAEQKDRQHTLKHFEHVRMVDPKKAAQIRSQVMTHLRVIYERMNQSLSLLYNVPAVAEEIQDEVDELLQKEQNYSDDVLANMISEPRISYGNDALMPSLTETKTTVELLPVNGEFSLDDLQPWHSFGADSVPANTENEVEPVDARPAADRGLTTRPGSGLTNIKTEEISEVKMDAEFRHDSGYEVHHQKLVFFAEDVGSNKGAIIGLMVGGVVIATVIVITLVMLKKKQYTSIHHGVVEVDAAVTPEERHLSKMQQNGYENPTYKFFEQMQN

| Ratio (Mus musculus [1]) | IC50 [2] [µM] | Kd [3] [µM] | Activity [4] | Activity [5] | Structure (SMILES) | Activity (Mus musculus [6]) | Activity (Mus musculus [7]) | Activity (Mus musculus [8]) |
| --- | --- | --- | --- | --- | --- | --- | --- | --- |
| 5.9 | 45 | 0.054 | – | – | Oc1ccc(C#Cc2ccc(C#Cc3ccc(O)cc3)cc2)cc1 | – | – | – |
| 8.1 | 5.6 | 0.16 | – | – | Oc1ccc(/C=C/c2ccc(/C=C/c3ccccc3)cc2)cc1 | – | – | – |
| 14 | 3.1 | 0.0095 | Active | inactive | Oc1ccc(/C=C/c2ccc(/C=C/c3ccc(O)cc3)cc2)cc1 | Active | Active | inactive |
| 11 | 4 | 0.8 | – | – | Oc1ccccc1/C=C/c1ccc(/C=C/c2ccccc2O)cc1 | – | – | – |
| 9.1 | > 100 | 0.26 | – | – | Oc1ccc(/C=C/c2ccc(/C=C/c3ccc(O)c(O)c3)cc2)cc1 | – | – | – |
| 5.6 | 9.1 | 0.2 | – | – | Oc1cccc(/C=C/c2ccc(/C=C/c3ccc(O)c(O)c3)cc2)c1 | – | – | – |
| 5.1 | 4 | 6.3 | – | – | Oc1ccc(/C=C/c2ccccc2/C=C/c2ccc(O)cc2)cc1 | – | – | – |
| 3.8 | 4.5 | 0.19 | – | – | Oc1ccc(/C=C/c2ccc(/C=C/c3cc(O)cc(O)c3)cc2)cc1 | – | – | – |
| 3.1 | 3.4 | 2.5 | – | – | Oc1ccc(/C=C/c2cccc(/C=C/c3ccc(O)cc3)c2)cc1 | – | – | – |
| 9 | 3.5 | 3.5 | – | – | Oc1ccc(/C=C/c2ccc(/C=C/c3cccc(O)c3)cc2)cc1 | – | – | – |
| 9.6 | 5.1 | 0.16 | Active | inactive | Oc1cc(O)cc(/C=C/c2ccc(/C=C/c3cc(O)cc(O)c3)cc2)c1 | Active | Active | inactive |
| 9.6 | > 100 | 0.0053 | Active | inactive | Oc1cccc(/C=C/c2ccc(/C=C/c3cccc(O)c3)cc2)c1 | Active | Active | inactive |
| – | 62 | – | – | – | Oc1ccc(/C=C/c2cc(O)cc(O)c2)cc1 [RESVERATROL] | – | – | – |
| 5.2 | 1.8 | 9.2 | – | – | Oc1ccc(/C=C/c2ccc(O)cc2)cc1 [TRANS-4,4'-DIHYDROXYSTILBENE] | – | – | – |

| Structure (SMILES) | Ratio (Mus musculus [1]) | IC50 [2] [µM] | Kd [3] [µM] | Activity [4] | Activity [5] | Activity (Mus musculus [6]) | Activity (Mus musculus [7]) | Activity (Mus musculus [8]) |
| --- | --- | --- | --- | --- | --- | --- | --- | --- |
| O=c1c(O)c(-c2ccc(O)c(O)c2)oc2cc(O)cc(O)c12 [QUERCETIN] | – | 1.3 | – | – | – | – | – | – |
